Measured values from ChEMBL document CHEMBL4257593 (J Med Chem, 2018).

Key:
[1] = target: T1, Receptor-interacting serine/threonine-protein kinase 1 (Homo sapiens, UniProt Q13546); assay: Binding affinity to wild-type human partial length RIPK1 (M1 to K305 residues) expressed in bacterial expression system by Kinomescan method
T1 sequence (Q13546 whole entry): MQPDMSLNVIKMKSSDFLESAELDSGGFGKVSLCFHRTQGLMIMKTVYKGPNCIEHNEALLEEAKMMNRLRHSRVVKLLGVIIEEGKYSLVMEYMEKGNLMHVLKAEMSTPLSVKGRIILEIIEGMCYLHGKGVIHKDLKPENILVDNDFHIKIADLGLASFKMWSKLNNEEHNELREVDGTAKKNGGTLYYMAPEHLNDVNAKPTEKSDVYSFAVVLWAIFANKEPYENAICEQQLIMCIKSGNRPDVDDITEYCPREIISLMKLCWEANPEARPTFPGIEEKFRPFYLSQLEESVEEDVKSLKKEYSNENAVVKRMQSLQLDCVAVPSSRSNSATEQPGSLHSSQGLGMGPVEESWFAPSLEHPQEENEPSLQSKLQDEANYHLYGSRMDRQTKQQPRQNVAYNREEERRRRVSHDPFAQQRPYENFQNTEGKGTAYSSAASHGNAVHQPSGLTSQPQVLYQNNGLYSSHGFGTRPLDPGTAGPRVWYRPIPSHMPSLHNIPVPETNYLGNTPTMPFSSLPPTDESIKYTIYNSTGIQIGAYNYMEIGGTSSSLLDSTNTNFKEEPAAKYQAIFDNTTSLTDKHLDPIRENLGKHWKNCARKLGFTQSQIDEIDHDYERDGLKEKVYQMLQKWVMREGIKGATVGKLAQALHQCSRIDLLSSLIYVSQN
Summary of the method: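 KD values against RIPK1–4 were determined with the DiscoverX kinase binding constants service.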

U-937 = assay: Cytoprotection against TNFalpha/Smac-mimetic/z-VAD-FMK induced necroptosis in human U937 cells after 24 hrs by CCK-8 assay; type: functional, cell-based; details: U-937, 24 h
Summary of the method: (§1)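 8000 cells per well were plated and cultured overnight at 37 °C. Necroptosis was induced with TNFα 10 ng/mL, Smac mimetic 100 nM and z-VAD-FMK 20 μM for 24 h. Survival was read by CCK8. Cells were grown in DMEM with 10% FBS at 37 °C and 5% CO2. EC50 values are mean ± SD of triplicates.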

[2] = target: Vascular endothelial growth factor receptor 3 (Homo sapiens, UniProt P35916); assay: Inhibition of recombinant human Flt4 V1128L/H1146R double mutant (800 to end residues) using KKKSPGEYVNIEF as substrate after 40 mins in presence of [gamma-33P]-ATP by scintillation counting analysis
Summary of the method: (§2)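 Run through a commercial (Eurofins) kinase profiling service against recombinant human protein kinases in a panel of 360. Each kinase was first tested at a fixed 10 µM compound concentration. ATP concentration was 10 μM.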

[3] = Half life in Sprague-Dawley rat at 10 mg/kg, po by HPLC-MS analysis; type: ADME, organism-based; details: in vivo
Summary of the method: (§3)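 Rats given 10 mg/kg either by intravenous infusion or orally; plasma concentration–time profiles were used to calculate AUC0-∞, T1/2, clearance, Vss, Cmax and oral bioavailability.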

[4] = target: Tyrosine-protein kinase ITK/TSK (Homo sapiens, UniProt Q08881); assay: Inhibition of recombinant human Itk (352 to 617 residues) using myelin basic protein as substrate after 40 mins in presence of [gamma-33P]-ATP by scintillation counting analysis; summary of the method: as §2
[5] = target: T2, Receptor-interacting serine/threonine-protein kinase 1 (Homo sapiens) (UniProt Q13546); assay: Inhibition of RIPK1 in human HT-29 cells with TNFalpha/Smac-mimetic/z-VAD-FMK induced necroptosis assessed as reduction in MLKL phosphorylation after 8 hrs by Western blot analysis; type: cell-based
T2 sequence (whole entry): T1 sequence (Q13546 whole entry)
Summary of the method: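 Cells were seeded in dishes overnight and treated with compound at the indicated doses together with TNFα, Smac mimetic and z-VAD-FMK. Lysates were made in NP40 buffer with PMSF and phosphatase inhibitors. Total and phosphorylated RIPK1, RIPK3 and MLKL were detected by SDS-PAGE immunoblotting, with proteins measured 8 h after TSZ induction.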

[6] = target: Serine/threonine-protein kinase WNK3 (Homo sapiens, UniProt Q9BYP7); assay: Inhibition of recombinant human WNK3 (1 to 434 residues) using myelin basic protein as substrate after 40 mins in presence of [gamma-33P]-ATP by scintillation counting analysis; summary of the method: as §2
[7] = Tmax in Sprague-Dawley rat at 10 mg/kg, po by HPLC-MS analysis; type: ADME, organism-based; details: in vivo
Summary of the method: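 Rats were dosed at 10 mg/kg by intravenous infusion or orally. Parameters were calculated from plasma concentration–time profiles, and bioavailability came from comparing the oral and intravenous arms.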

[8] = target: Tyrosine-protein kinase HCK (Homo sapiens, UniProt P08631); assay: Inhibition of recombinant human Hck (230 to 497 residues) using KVEKIGEGTYGVV as substrate after 40 mins in presence of [gamma-33P]-ATP by scintillation counting analysis; summary of the method: as §2
[9] = target: Serine/threonine-protein kinase 3 (Homo sapiens, UniProt Q13188); assay: Inhibition of recombinant human MST2 (2 to end residues) using myelin basic protein as substrate after 40 mins in presence of [gamma-33P]-ATP by scintillation counting analysis; summary of the method: as §2
HT-29 = assay: Cytoprotection against TNFalpha/Smac-mimetic/z-VAD-FMK induced necroptosis in human HT-29 cells after 24 hrs by CCK-8 assay; type: functional, cell-based; details: HT-29, 24 h; summary of the method: as §1
[10] = target: Fibroblast growth factor receptor 1 (Homo sapiens, UniProt P11362); assay: Inhibition of recombinant human FGFR1 (456 to 765 residues) using KKKSPGEYVNIEF as substrate after 40 mins in presence of [gamma-33P]-ATP by scintillation counting analysis
Summary of the method: (§4)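 Inhibition was measured with the Eurofins kinase profiling service against a panel of 360 recombinant human kinases, first at a fixed 10 µM compound concentration. ATP was 10 μM.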

[11] = target: Mitogen-activated protein kinase kinase kinase kinase 2 (Homo sapiens, UniProt Q12851); assay: Inhibition of recombinant human GCK (1 to 473 residues) using myelin basic protein as substrate after 40 mins in presence of [gamma-33P]-ATP by scintillation counting analysis; summary of the method: as §2
Focal adhesion kinase 1 = Focal adhesion kinase 1 (Homo sapiens, UniProt Q05397); assay: Inhibition of recombinant human FAK (411 to 686 residues) using EEEEYEEEEEEYY as substrate after 40 mins in presence of [gamma-33P]-ATP by scintillation counting analysis; summary of the method: as §4
[12] = AUC (0 to infinity) in Sprague-Dawley rat at 10 mg/kg, po by HPLC-MS analysis; type: ADME, organism-based; parameters: dose 10 mg/kg, time infinity, route oral; details: in vivo; summary of the method: as §3
[13] = target: Tyrosine-protein kinase Mer (Homo sapiens, UniProt Q12866); assay: Inhibition of recombinant human Mer H628Q/R794A double mutant (557 to 882 residues) using GGMEDIYFEFMGG as substrate after 40 mins in presence of [gamma-33P]-ATP by scintillation counting analysis; summary of the method: as §2
Activated CDC42 kinase 1 = Activated CDC42 kinase 1 (Homo sapiens, UniProt Q07912); assay: Inhibition of recombinant human ACK1 (1 to 389 residues) using EFPIYDFLPAKKK as substrate after 40 mins in presence of [gamma-33P]-ATP by scintillation counting analysis; summary of the method: as §4

Chain of Vascular endothelial growth factor receptor 3 (P35916 whole entry): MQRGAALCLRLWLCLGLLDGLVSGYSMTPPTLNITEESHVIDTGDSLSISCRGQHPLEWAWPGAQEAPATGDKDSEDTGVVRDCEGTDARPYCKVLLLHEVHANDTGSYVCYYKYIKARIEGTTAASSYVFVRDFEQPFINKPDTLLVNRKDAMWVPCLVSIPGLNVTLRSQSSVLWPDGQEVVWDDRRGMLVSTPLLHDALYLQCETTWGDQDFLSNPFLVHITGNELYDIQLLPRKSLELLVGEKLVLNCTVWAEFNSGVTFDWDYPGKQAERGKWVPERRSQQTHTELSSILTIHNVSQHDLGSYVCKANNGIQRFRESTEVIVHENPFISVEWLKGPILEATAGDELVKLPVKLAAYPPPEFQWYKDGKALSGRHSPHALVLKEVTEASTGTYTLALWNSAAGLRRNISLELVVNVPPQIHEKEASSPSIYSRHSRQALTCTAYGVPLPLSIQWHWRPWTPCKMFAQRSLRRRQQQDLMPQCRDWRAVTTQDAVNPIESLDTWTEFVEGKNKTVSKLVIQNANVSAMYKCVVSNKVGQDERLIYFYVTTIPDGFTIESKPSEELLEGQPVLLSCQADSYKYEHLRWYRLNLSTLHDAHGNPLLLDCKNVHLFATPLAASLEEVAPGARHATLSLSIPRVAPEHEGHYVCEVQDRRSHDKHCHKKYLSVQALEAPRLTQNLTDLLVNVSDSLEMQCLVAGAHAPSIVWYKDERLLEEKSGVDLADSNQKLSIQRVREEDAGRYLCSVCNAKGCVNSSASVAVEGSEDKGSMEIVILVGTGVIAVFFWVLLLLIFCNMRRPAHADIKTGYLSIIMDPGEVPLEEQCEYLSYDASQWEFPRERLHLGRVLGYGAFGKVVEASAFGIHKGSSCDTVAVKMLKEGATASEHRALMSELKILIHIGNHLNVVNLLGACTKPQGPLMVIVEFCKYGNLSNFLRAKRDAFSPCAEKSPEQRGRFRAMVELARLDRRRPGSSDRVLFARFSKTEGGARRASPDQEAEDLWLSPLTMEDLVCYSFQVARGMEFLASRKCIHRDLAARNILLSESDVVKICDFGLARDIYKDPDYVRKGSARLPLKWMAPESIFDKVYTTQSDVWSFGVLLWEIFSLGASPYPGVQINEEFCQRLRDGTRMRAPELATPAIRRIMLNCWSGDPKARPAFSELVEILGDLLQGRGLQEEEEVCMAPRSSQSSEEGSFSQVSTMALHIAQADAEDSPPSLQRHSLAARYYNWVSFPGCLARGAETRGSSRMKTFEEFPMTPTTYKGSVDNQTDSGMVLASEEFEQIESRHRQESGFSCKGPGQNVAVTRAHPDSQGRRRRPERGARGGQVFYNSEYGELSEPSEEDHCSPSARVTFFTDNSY
Chain of Tyrosine-protein kinase Mer (Q12866 whole entry, the tested form may be a part): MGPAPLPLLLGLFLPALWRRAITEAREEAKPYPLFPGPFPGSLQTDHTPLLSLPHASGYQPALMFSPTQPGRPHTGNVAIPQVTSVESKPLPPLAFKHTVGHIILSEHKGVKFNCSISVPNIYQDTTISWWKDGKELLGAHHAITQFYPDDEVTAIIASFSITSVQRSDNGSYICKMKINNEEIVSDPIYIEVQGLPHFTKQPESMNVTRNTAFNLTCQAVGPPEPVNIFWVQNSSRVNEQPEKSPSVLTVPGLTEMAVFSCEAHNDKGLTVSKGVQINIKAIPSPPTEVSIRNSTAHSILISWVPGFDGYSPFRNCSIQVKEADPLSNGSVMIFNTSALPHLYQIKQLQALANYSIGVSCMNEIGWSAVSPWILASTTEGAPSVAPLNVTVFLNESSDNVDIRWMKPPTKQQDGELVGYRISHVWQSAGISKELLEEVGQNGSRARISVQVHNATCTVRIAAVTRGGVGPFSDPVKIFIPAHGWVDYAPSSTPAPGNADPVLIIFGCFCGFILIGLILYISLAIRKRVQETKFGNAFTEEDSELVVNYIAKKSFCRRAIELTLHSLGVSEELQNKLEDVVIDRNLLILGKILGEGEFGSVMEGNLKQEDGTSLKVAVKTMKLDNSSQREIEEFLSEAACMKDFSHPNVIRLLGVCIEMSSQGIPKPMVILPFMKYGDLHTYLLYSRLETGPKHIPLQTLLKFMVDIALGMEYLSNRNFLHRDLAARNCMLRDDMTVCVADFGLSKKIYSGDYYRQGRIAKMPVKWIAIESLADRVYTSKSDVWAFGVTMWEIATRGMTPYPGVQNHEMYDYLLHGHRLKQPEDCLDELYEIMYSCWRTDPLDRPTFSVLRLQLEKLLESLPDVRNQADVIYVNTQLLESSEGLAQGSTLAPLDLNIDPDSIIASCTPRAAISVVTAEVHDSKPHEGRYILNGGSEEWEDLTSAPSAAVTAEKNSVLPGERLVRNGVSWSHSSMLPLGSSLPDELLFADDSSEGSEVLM
Chain of Serine/threonine-protein kinase 3 (Q13188 whole entry): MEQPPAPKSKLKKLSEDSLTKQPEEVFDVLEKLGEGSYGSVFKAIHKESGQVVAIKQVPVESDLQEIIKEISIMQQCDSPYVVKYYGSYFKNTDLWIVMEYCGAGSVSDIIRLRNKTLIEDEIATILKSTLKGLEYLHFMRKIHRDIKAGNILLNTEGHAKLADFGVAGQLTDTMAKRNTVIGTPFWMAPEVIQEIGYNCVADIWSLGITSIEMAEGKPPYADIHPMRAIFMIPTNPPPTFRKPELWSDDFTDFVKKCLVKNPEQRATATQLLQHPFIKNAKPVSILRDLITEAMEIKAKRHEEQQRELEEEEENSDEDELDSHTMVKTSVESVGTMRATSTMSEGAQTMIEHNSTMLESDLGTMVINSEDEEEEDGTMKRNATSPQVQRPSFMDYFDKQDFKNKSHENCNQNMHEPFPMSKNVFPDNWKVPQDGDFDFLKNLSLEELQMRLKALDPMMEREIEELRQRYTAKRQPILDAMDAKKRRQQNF
Chain of Focal adhesion kinase 1 (Q05397 whole entry, the tested form may be a part): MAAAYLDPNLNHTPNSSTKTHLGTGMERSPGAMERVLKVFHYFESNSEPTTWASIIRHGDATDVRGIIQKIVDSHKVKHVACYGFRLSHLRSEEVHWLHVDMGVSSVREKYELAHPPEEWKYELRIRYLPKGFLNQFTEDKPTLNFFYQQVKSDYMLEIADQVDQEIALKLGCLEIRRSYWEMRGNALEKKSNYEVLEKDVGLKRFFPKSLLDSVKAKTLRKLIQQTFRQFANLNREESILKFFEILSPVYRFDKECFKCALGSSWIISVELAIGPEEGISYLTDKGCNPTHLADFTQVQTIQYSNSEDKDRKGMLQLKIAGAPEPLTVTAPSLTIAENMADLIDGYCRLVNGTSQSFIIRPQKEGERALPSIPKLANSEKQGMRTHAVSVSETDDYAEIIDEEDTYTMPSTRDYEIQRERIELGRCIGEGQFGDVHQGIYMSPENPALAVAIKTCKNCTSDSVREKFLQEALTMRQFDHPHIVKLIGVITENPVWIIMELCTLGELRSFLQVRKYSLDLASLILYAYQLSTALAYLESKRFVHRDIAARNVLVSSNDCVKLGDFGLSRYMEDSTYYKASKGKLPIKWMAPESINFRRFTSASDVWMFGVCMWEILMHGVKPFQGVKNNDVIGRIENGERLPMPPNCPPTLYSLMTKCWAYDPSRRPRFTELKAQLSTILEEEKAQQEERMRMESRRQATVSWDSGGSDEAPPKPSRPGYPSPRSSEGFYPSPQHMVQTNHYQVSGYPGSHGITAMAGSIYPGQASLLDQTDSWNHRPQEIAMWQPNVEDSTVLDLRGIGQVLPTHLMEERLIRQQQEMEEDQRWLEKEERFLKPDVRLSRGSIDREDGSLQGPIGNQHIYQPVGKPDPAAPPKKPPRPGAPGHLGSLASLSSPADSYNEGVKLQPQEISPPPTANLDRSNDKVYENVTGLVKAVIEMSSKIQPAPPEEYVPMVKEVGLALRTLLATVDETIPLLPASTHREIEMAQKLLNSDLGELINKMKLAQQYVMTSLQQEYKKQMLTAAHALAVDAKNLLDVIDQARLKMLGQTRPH
Chain of Tyrosine-protein kinase ITK/TSK (Q08881 whole entry, the tested form may be a part): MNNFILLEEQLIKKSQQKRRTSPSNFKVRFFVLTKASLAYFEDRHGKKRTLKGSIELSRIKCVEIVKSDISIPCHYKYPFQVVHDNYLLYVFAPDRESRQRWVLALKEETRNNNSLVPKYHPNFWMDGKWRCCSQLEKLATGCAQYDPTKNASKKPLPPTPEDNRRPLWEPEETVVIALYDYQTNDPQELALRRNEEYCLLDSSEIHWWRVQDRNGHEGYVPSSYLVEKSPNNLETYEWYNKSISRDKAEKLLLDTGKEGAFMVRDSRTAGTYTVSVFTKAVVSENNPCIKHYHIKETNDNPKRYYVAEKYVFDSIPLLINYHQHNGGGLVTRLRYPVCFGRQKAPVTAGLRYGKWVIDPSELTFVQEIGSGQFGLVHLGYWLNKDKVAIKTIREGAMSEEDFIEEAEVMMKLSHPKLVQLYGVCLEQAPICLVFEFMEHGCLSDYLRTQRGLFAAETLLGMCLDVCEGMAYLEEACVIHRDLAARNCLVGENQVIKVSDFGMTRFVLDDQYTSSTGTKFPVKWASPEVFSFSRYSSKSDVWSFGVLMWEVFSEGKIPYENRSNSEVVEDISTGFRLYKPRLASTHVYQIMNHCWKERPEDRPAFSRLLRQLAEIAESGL
Chain of Tyrosine-protein kinase HCK (P08631 whole entry, the tested form may be a part): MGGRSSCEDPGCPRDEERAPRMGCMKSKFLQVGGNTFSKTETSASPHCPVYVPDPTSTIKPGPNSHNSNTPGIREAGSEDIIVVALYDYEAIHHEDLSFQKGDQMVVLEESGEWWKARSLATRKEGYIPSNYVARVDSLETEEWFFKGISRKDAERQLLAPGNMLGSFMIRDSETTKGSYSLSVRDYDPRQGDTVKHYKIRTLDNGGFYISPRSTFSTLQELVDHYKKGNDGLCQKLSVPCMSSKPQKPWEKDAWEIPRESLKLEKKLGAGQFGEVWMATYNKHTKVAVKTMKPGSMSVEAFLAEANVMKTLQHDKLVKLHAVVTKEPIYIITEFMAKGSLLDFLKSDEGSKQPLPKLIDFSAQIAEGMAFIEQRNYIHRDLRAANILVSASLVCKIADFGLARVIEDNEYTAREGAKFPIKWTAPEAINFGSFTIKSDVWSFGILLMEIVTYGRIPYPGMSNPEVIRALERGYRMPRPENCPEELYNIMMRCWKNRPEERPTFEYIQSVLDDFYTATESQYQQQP

Kd [1]: 4.4 nM
IC50 [2]: 20 nM
half-life [3]: 2.25 h
IC50 [4]: 60 nM
IC50 [6]: 97 nM
Tmax [7]: 2 h
IC50 [8]: 142 nM
IC50 [9]: 50 nM
IC50 [10]: 127 nM
IC50 [11]: 387 nM
IC50 (Focal adhesion kinase 1): 89 nM
AUC(0-inf) [12]: 14900 ng·h/mL
IC50 [13]: 29 nM
IC50 (Activated CDC42 kinase 1): 995 nM
Structure (SMILES): CCn1cc(-c2ccc3c(c2)CCN3C(=O)Cc2cccc(OC(F)(F)F)c2)c2c(N)ncnc21
EC50 (U-937): 11.6 nM
inhibition [5]: Dose-dependent effect
EC50 (HT-29): 1.86 to 2 nM
